Laboratory results taken from ChEMBL document CHEMBL1158686, “Three new taxane diterpenoids from Taxus sumatrana” (2005).

Experiments:
Type in all cases: functional
A498 = experiment: Cytotoxicity against human A498 cells assessed as growth inhibition after at 30 ug/ml 48 hrs by SRB assay; settings: A498, 48 h
In short: (§1)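 Adherent cells were seeded at 5000–40 000 cells/well according to doubling time and preincubated 24 h at 37 °C in 5% CO2 and humidified air. Drug was diluted in complete medium with 50 µg/mL gentamicin and exposed for 48 h under the same conditions. Cells were fixed in situ with cold TCA (10% final, 60 min, 4 °C), stained with 0.4% SRB in 1% HOAc, solubilized in 10 mM Tris base, and read at 515 nm.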

NCI-H226 = experiment: Cytotoxicity against human NCI-H226 cells assessed as growth inhibition after at 30 ug/ml 48 hrs by SRB assay; settings: NCI-H226, 48 h; in short: as §1
A549 = experiment: Cytotoxicity against human A549 cells assessed as growth inhibition after at 30 ug/ml 48 hrs by SRB assay; settings: A549, 48 h; in short: as §1
PC-3 = experiment: Cytotoxicity against human PC-3 cells assessed as growth inhibition after at 30 ug/ml 48 hrs by SRB assay; settings: PC-3, 48 h; in short: as §1

| Structure (SMILES) | inhibition at 30 µg/mL (A498) [%] | inhibition at 30 µg/mL (NCI-H226) [%] | inhibition at 30 µg/mL (A549) [%] | inhibition at 30 µg/mL (PC-3) [%] |
| --- | --- | --- | --- | --- |
| CC(=O)O[C@@]12CO[C@@H]1C[C@H](O)[C@@]1(C)C(=O)[C@H](O)C3=C(C)[C@@H](O)C[C@@](O)([C@@H](OC(=O)c4ccccc4)[C@H]21)C3(C)C | 27 | 5.7 | 12.2 | 1.6 |
| CC(=O)O[C@H]1C(=O)[C@@]2(CO)[C@H]([C@H](OC(=O)c3ccccc3)[C@]3(O)C[C@H](O)C(C)=C1C3(C)C)[C@]1(OC(C)=O)CO[C@@H]1C[C@@H]2O | 26.7 | 44.6 | 0 | 47.7 |
| CC(=O)O[C@@]12CO[C@@H]1C[C@H](O)[C@@]1(C)C(=O)C(=O)C3=C(C)[C@@H](O)C[C@@](O)([C@@H](OC(=O)c4ccccc4)[C@H]21)C3(C)C | 79.1 | 97.3 | 54.7 | 100 |
| CC(=O)O[C@@]12CO[C@@H]1C[C@H](O)[C@@]1(CO)C(=O)[C@H](O)C3=C(C)[C@@H](O)C[C@@](O)([C@@H](OC(=O)c4ccccc4)[C@H]21)C3(C)C | 16.6 | 32 | 0 | 2.3 |
| CC(=O)O[C@H]1C(=O)[C@@]2(CO)[C@H]([C@H](OC(=O)c3ccccc3)[C@]3(O)CC(=O)C(C)=C1C3(C)C)[C@]1(OC(C)=O)CO[C@@H]1C[C@@H]2O | 79.8 | 84.7 | 45.4 | 88.2 |
| CC(=O)O[C@H]1C[C@H]2OC[C@@]2(OC(C)=O)[C@H]2[C@H](OC(=O)c3ccccc3)[C@]3(C(C)(C)O)C[C@H](O)C(C)=C3[C@@H](O)[C@H](OC(C)=O)[C@]12C | 21.7 | 19.9 | 27.1 | 1.9 |
| CC(=O)O[C@@]12CO[C@@H]1C[C@H](O)[C@@]1(C)C(=O)[C@H](O)C3=C(C)C(=O)C[C@@](O)([C@@H](OC(=O)c4ccccc4)[C@H]21)C3(C)C | 29.7 | 49.2 | 43.9 | 65.3 |
| CC(=O)O[C@H]1C(=O)[C@@]2(C)[C@H]([C@H](OC(=O)c3ccccc3)[C@]3(O)C[C@H](OC(=O)[C@H](O)[C@@H](NC(=O)c4ccccc4)c4ccccc4)C(C)=C1C3(C)C)[C@]1(OC(C)=O)CO[C@@H]1C[C@@H]2O [PACLITAXEL] | 98.2 | 71.2 | 79.7 | 91.7 |
| CC(=O)OC[C@H]1[C@H]2[C@H](O)[C@]3(C(C)(C)O)C[C@H](O)C(C)=C3[C@@H](O)[C@H](OC(=O)c3ccccc3)[C@]2(C)[C@@H](OC(C)=O)C[C@@H]1OC(C)=O [TASUMATROL F] | 83 | 78.5 | 72.6 | 95 |
| CC(=O)O[C@H]1C[C@H](OC(C)=O)[C@]2(C)[C@@H]3[C@H](OC[C@]13OC(=O)c1ccccc1)[C@]1(C(C)(C)O)C[C@H](O)C(C)=C1[C@@H](O)[C@@H]2OC(C)=O [TASUMATROL G] | 15.3 | 78.9 | 24.1 | 58.9 |
| CC(=O)OC[C@]1(O)[C@@H](OC(C)=O)C[C@H](OC(C)=O)[C@]2(C)[C@@H]1[C@H](O)[C@]1(C(C)(C)O)C[C@H](O)C(C)=C1[C@@H](O)[C@@H]2OC(=O)c1ccccc1 [TASUMATROLS E] | 100 | 84.8 | 91.3 | 94.7 |
| CC(=O)O[C@H]1C[C@H](OC(C)=O)[C@]2(C)[C@@H]([C@@H]1CO)[C@H](OC(C)=O)[C@]1(C(C)(C)O)C[C@H](O)C(C)=C1[C@@H](O)[C@@H]2OC(C)=O [TAXAYUNTIN G] | 21.2 | 29.3 | 0 | 1.4 |
| C=C1[C@@H](O)C[C@H](OC(C)=O)[C@@]2(COC(=O)c3ccccc3)[C@@H](OC(C)=O)[C@H](OC(C)=O)[C@]3(O)[C@@]4(C)CO[C@]3(C)C(=O)C[C@H]4[C@@H](OC(C)=O)[C@H]12 [TAXININ M] | 24.3 | 11.1 | 14.6 | 0 |
| CC(=O)O[C@@]12CO[C@@H]1C[C@H](O)[C@]1(C)[C@@H]2[C@H](OC(=O)c2ccccc2)[C@]23C[C@H](O)C(C)=C2[C@@]1(O)C(=O)OC3(C)C [WALLIFOLIOL] | 27.9 | 29.1 | 16.7 | 6.4 |
